For 45 compounds, Concentration results are on record in ChEMBL document CHEMBL1124233, “Clofazimine analogues active against a clofazimine-resistant organism” (J Med Chem, 1988).

The structures appear in SMILES notation.

Holding throughout (format): functional, organism-based
The subject of assay [1] is Mycolicibacterium smegmatis. Briefly: 100% inhibition of growth of clofazimine resistant Mycobacterium smegmatis 607 strain in vitro. Summed up: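 Strain: 20× step-up clofazimine-resistant mutant of M. smegmatis ATCC607. 10^5 viable cells inoculated into modified Kirchner's medium with 0.5% Tween 80. Drugs were added in DMSO (2% final in all tubes). Roller tubes were incubated at 37 °C for 72 h. Growth was read as optical transmission in a spectrophotometer.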

In assay [2] the test system is Mycolicibacterium smegmatis. The assay is described as follows: 100% inhibition of growth of rifampicin resistant Mycobacterium smegmatis 607 strain in vitro. In short, it runs like this:
(§1)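 M. smegmatis ATCC607-derived strains (one of three used, including a dapsone-sensitive one) were grown in modified Kirchner's medium with 0.5% Tween 80, inoculated with 10^5 viable cells. Drugs were added in DMSO (2% final). Roller tubes were incubated at 37 °C for 72 h. Growth was read as spectrophotometric transmission.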

The test system of assay [3] is Mycolicibacterium smegmatis. Briefly: Concentration for 100% inhibition of growth of dapsone sensitive Mycobacterium smegmatis 607 strain in vitro. In short, it runs like this: as §1

As to `CC(C)/N=c1\cc2n(-c3ccccc3)c3ccccc3nc-2cc1Nc1ccccc1`, the Concentration in assay [1] was 100 µg/mL; in assay [2], 3 µg/mL; in assay [3], 2 µg/mL.

As to `CCCCN(CCCC)CCC/N=c1\cc2n(-c3ccc(Cl)cc3)c3ccccc3nc-2cc1Nc1ccc(Cl)cc1`, the figures for the Concentration in assay [1], in assay [2] and in assay [3] were 12 µg/mL, 0.8 µg/mL and 0.4 µg/mL, respectively.

As for `OCCNCC/N=c1\cc2n(-c3ccccc3)c3ccc(Cl)cc3nc-2cc1Nc1ccccc1`, the figures for the Concentration in assay [1], in assay [2] and in assay [3] were 20 µg/mL, 10 µg/mL and 5 µg/mL, respectively.

Consider `OCCCN1CCN(CCC/N=c2\cc3n(-c4ccc(Cl)cc4)c4ccccc4nc-3cc2Nc2ccc(Cl)cc2)CC1`, for which the results for the Concentration in assay [1], in assay [2] and in assay [3] were 2 µg/mL, 0.5 µg/mL and 0.6 µg/mL, respectively.

`CCN1CCCC1C/N=c1\cc2n(-c3ccc(Cl)cc3)c3ccccc3nc-2cc1Nc1ccc(Cl)cc1` (stereo not given): the Concentration in assay [1] stood at 10 µg/mL; in assay [2], 1 µg/mL; in assay [3], 1 µg/mL.

With `NCCCCCC/N=c1\cc2n(-c3ccc(Cl)cc3)c3ccccc3nc-2cc1Nc1ccc(Cl)cc1`, the Concentration in assay [1] is 2 µg/mL; in assay [2] it was 0.8 µg/mL; in assay [3] it was 0.3 µg/mL.

With `CCOc1ccc(Nc2cc3nc4ccccc4n(-c4ccc(OCC)cc4)c-3c/c2=N\CCO)cc1`, the values for the Concentration in assay [1], in assay [2] and in assay [3] were 20 µg/mL, 10 µg/mL and 5 µg/mL, respectively.

On to `CCN(CC)CC/N=c1\cc2n(-c3ccc(Cl)cc3)c3ccccc3nc-2cc1Nc1ccc(Cl)cc1`, for which the Concentration amounted to 12 µg/mL in assay [1], 0.6 µg/mL in assay [2] and 0.6 µg/mL in assay [3].

In the case of `CC(C/N=c1\cc2n(-c3ccc(Cl)cc3)c3ccccc3nc-2cc1Nc1ccc(Cl)cc1)N(C)C` (stereo not given), the Concentration worked out at 16 µg/mL in assay [1], 6 µg/mL in assay [2] and 1.2 µg/mL in assay [3].

Regarding `CC1CCC(/N=c2\cc3n(-c4ccc(Cl)cc4)c4ccccc4nc-3cc2Nc2ccc(Cl)cc2)CC1` (stereo not given), the Concentration in assay [1] amounted to 25 µg/mL; in assay [2] it was 7.5 µg/mL; in assay [3] it was 7.5 µg/mL.

Consider `OCCC/N=c1\cc2n(-c3ccc(Cl)cc3)c3ccccc3nc-2cc1Nc1ccc(Cl)cc1`, for which the Concentration turned out to be 10 µg/mL in assay [1], 2 µg/mL in assay [2] and 2 µg/mL in assay [3].

For `c1ccc(Nc2cc3nc4ccccc4n(-c4ccccc4)c-3c/c2=N\CCN2CCCCC2)cc1`, the Concentration in assay [1] came to 2 µg/mL; in assay [2], 0.4 µg/mL; in assay [3], 0.4 µg/mL.

For the compound `O=C1CCCN1CCC/N=c1\cc2n(-c3ccc(Cl)cc3)c3ccccc3nc-2cc1Nc1ccc(Cl)cc1`, the Concentration amounted to 20 µg/mL in assay [1], 2 µg/mL in assay [2] and 2 µg/mL in assay [3].

Consider `Clc1ccc(Nc2cc3nc4ccccc4n(-c4ccc(Cl)cc4)c-3c/c2=N\CC2CCNCC2)cc1`, for which the Concentration in assay [1] was 0.6 µg/mL; in assay [2] it was 0.2 µg/mL; in assay [3], 0.2 µg/mL.

`CC(C)/N=c1\cc2n(-c3ccc(Cl)cc3)c3ccccc3nc-2cc1Nc1ccc(Cl)cc1`: the Concentration in assay [1] was found to be 30 µg/mL; in assay [2] it was 0.5 µg/mL; in assay [3], 1.5 µg/mL.

In the case of `CCCC/N=c1\cc2n(-c3ccccc3)c3ccccc3nc-2cc1Nc1ccccc1`, the Concentration in assay [1] is 20 µg/mL; in assay [2], 3 µg/mL; in assay [3], 3 µg/mL.

As for `CC1CCCCN1CCC/N=c1\cc2n(-c3ccc(Cl)cc3)c3ccccc3nc-2cc1Nc1ccc(Cl)cc1` (stereo not given), the Concentration in assay [1] was 2 µg/mL; in assay [2], 0.2 µg/mL; in assay [3], 0.2 µg/mL.

Consider `O=C1CCCN1CC/N=c1\cc2n(-c3ccc(Cl)cc3)c3ccccc3nc-2cc1Nc1ccc(Cl)cc1`, for which the Concentration in assay [1] was 20 µg/mL; in assay [2], 1.6 µg/mL; in assay [3], 1 µg/mL.

Turning to `Clc1ccc(Nc2cc3nc4ccccc4n(-c4ccc(Cl)cc4)c-3c/c2=N\CCN2CCOCC2)cc1`, the Concentration in assay [1] was determined as 20 µg/mL; in assay [2], 1 µg/mL; in assay [3], 1 µg/mL.

Take `CC1CCCCN1CCC/N=c1\cc2n(-c3ccccc3)c3ccccc3nc-2cc1Nc1ccccc1` (stereo not given): the Concentration in assay [1] was 2 µg/mL; in assay [2], 0.3 µg/mL; in assay [3], 0.3 µg/mL.

On to `CCC/N=c1\cc2n(-c3ccc(Cl)cc3)c3ccccc3nc-2cc1Nc1ccc(Cl)cc1`, for which the Concentration in assay [1] amounted to 100 µg/mL; in assay [2] it was 3 µg/mL; in assay [3], 3 µg/mL.

In the case of `CN1CCN(CCC/N=c2\cc3n(-c4ccccc4)c4ccccc4nc-3cc2Nc2ccccc2)CC1`, the Concentration in assay [1] stood at 1 µg/mL; in assay [2] it was 0.5 µg/mL; in assay [3], 0.5 µg/mL.

For the compound `N=c1cc2n(-c3ccccc3)c3ccccc3nc-2cc1Nc1ccccc1`, the Concentration in assay [1] was 12 µg/mL; in assay [2] it was 8 µg/mL; in assay [3] it was 3 µg/mL.

Take `c1ccc(Nc2cc3nc4ccccc4n(-c4ccccc4)c-3c/c2=N\CCCN2CCCCC2)cc1`: the Concentration in assay [1] turned out to be 1 µg/mL; in assay [2], 0.3 µg/mL; in assay [3] it was 0.3 µg/mL.

For the compound `Clc1ccc2c(c1)nc1cc(Nc3ccccc3)/c(=N/CCN3CCOCC3)cc-1n2-c1ccccc1`, the Concentration in assay [1] worked out at 50 µg/mL; in assay [2] it was 1.5 µg/mL; in assay [3], 1 µg/mL.

In the case of `Clc1ccc(Nc2cc3nc4ccccc4n(-c4ccc(Cl)cc4)c-3c/c2=N\C2CCCCCC2)cc1`, the Concentration in assay [1] came to 50 µg/mL; in assay [2] it was 3 µg/mL; in assay [3] it was 2 µg/mL.

On to `CC/N=c1\cc2n(-c3ccccc3)c3ccccc3nc-2cc1Nc1ccccc1`, for which the Concentration was found to be 20 µg/mL in assay [1], 3 µg/mL in assay [2] and 3 µg/mL in assay [3].

Consider `c1ccc(Nc2cc3nc4ccccc4n(-c4ccccc4)c-3c/c2=N\CCN2CCOCC2)cc1`, for which the Concentration in assay [1] was determined as 10 µg/mL; in assay [2], 2 µg/mL; in assay [3], 2 µg/mL.

Regarding `CCOc1ccc(Nc2cc3nc4ccccc4n(-c4ccc(OCC)cc4)c-3c/c2=N\CC(C)C)cc1`, the Concentration in assay [1] is 100 µg/mL; in assay [2], 4 µg/mL; in assay [3], 4 µg/mL.

As for `CCCNCCC/N=c1\cc2n(-c3ccc(Cl)cc3)c3ccccc3nc-2cc1Nc1ccc(Cl)cc1`, the results for the Concentration in assay [1], in assay [2] and in assay [3] were 2 µg/mL, 0.2 µg/mL and 0.2 µg/mL, respectively.

Regarding `COC(C/N=c1\cc2n(-c3ccccc3)c3ccccc3nc-2cc1Nc1ccccc1)OC`, the values for the Concentration in assay [1], in assay [2] and in assay [3] were 100 µg/mL, 4 µg/mL and 4 µg/mL, respectively.

`Clc1ccc2c(c1)nc1cc(Nc3ccccc3)/c(=N/C3CCCCC3)cc-1n2-c1ccccc1`: the results for the Concentration in assay [1], in assay [2] and in assay [3] were 20 µg/mL, 0.6 µg/mL and 3 µg/mL, respectively.

`Clc1ccc(Nc2cc3nc4ccccc4n(-c4ccc(Cl)cc4)c-3c/c2=N\CCCN2CCOCC2)cc1`: the values for the Concentration in assay [1], in assay [2] and in assay [3] were 12 µg/mL, 0.4 µg/mL and 0.5 µg/mL, respectively.

With `c1ccc(Nc2cc3nc4ccccc4n(-c4ccccc4)c-3c/c2=N\CCCN2CCOCC2)cc1`, the Concentration in assay [1] is 6 µg/mL; in assay [2], 0.8 µg/mL; in assay [3], 1 µg/mL.

For the compound `Clc1ccc(Nc2cc3nc4ccccc4n(-c4ccc(Cl)cc4)c-3c/c2=N\CCN2CCCC2)cc1`, the values for the Concentration in assay [1], in assay [2] and in assay [3] were 10 µg/mL, 0.5 µg/mL and 0.5 µg/mL, respectively.

Turning to `c1ccc(Nc2cc3nc4ccccc4n(-c4ccccc4)c-3c/c2=N\CCCN2CCCC2)cc1`, the Concentration in assay [1] was found to be 0.6 µg/mL; in assay [2] it was 0.2 µg/mL; in assay [3], 0.2 µg/mL.

For the compound `c1ccc(Nc2cc3nc4ccccc4n(-c4ccccc4)c-3c/c2=N\CCN2CCCC2)cc1`, the Concentration came out at 2 µg/mL in assay [1], 0.4 µg/mL in assay [2] and 0.4 µg/mL in assay [3].

`CCN(CC)CC/N=c1\cc2n(-c3ccccc3)c3ccc(Cl)cc3nc-2cc1Nc1ccccc1`: the Concentration in assay [1] is 30 µg/mL; in assay [2] it was 2 µg/mL; in assay [3] it was 1 µg/mL.

As to `COC(C/N=c1\cc2n(-c3ccc(Cl)cc3)c3ccccc3nc-2cc1Nc1ccc(Cl)cc1)OC`, the Concentration in assay [1] came to 60 µg/mL; in assay [2], 5 µg/mL; in assay [3], 4 µg/mL.

Take `Cc1ccc(Nc2cc3nc4ccccc4n(-c4ccc(C)cc4)c-3c/c2=N\CC(C)C)cc1`: the values for the Concentration in assay [1], in assay [2] and in assay [3] were 100 µg/mL, 3 µg/mL and 2 µg/mL, respectively.

As to `CC(C)CC/N=c1\cc2n(-c3ccccc3)c3ccc(Cl)cc3nc-2cc1Nc1ccccc1`, the Concentration in assay [1] turned out to be 100 µg/mL; in assay [2], 3 µg/mL; in assay [3], 3 µg/mL.

Consider `CCC(CO)/N=c1\cc2n(-c3ccccc3)c3ccccc3nc-2cc1Nc1ccccc1` (stereo not given), for which the figures for the Concentration in assay [1], in assay [2] and in assay [3] were 100 µg/mL, 30 µg/mL and 2 µg/mL, respectively.

For the compound `OC1CCC(/N=c2\cc3n(-c4ccc(Cl)cc4)c4ccccc4nc-3cc2Nc2ccc(Cl)cc2)CC1` (stereo not given), the Concentration in assay [1] was 30 µg/mL; in assay [2], 4 µg/mL; in assay [3] it was 2 µg/mL.

Turning to `CCCC/N=c1\cc2n(-c3ccccc3)c3ccc(Cl)cc3nc-2cc1Nc1ccccc1`, the figures for the Concentration in assay [1], in assay [2] and in assay [3] were 100 µg/mL, 3 µg/mL and 2 µg/mL, respectively.

`Clc1ccc(Nc2cc3nc4ccccc4n(-c4ccc(Cl)cc4)c-3c/c2=N\CC2CCCCC2)cc1`: the results for the Concentration in assay [1], in assay [2] and in assay [3] were 100 µg/mL, 3 µg/mL and 3 µg/mL, respectively.
